The source made the active and inactive calls.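 The calls were made as follows, unless noted: active = NADPH fluorescence slope more negative than the mean of all samples by about 3 SD, 99.7% confidence; inactive = the rest.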
How the values were obtained:
[1] = inhibitors of TNFa-induced NFkB p65 translocation, primary screen, imaging, HUVEC, MLSMR starter and 10KST1 sets (AID 438;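 active = inhibition above 20% together with a positive visual image hit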;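 also: compound added about 3h40 before a 20 min TNFalpha stimulation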;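 as to inhibition: signal is the nuclear over cytoplasmic p65 intensity ratio per well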); conditions: HUVEC TNFa-induced p65 nuclear translocation; cell count: measured here: nuclei count (cytotoxicity indicator), at 2.08 µM; inhibition: at 2 µM, stronger effect = higher value, 0% TNFa-plus-vehicle, 100% no-TNFa wells
[2] = reduction of polyQ htt aggregates in cells – imaging, exon1htt(103Q)mCFP cells, high-content imaging, primary screen (AID 483;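 active = visual image review flags a hit and inhibition of aggregation exceeds 20%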;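 also: compound exposure lasted 3 days before fixation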;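 as to nuclei count: percent of the per-plate median nuclei count of sample wells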); conditions: exon1htt(103Q)mCFP cell line, aggregate imaging, at 2 µM; inhibition of aggregation: stronger effect = higher value; nuclei count: measured here: cell count, toxicity
[3] = endothelial E-selectin expression blockers – imaging, HUVEC, immunofluorescence, MLSMR starter and 10KST1 sets, primary screen (AID 487;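 active = visually confirmed hit in the image check and inhibition above 20%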;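 as to inhibition: signal is fraction of cell area covered by stained E-selectin grains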;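 as to nuclei count: 100% = median nuclei count of all wells on the same plate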); conditions: HUVEC TNFalpha-induced E-selectin immunofluorescence imaging, at 2 µM; inhibition: stronger effect = higher value; nuclei count: measured here: cell number, toxicity
[4] = target: Voltage-gated potassium channel subunit beta-2 (Rattus norvegicus) (UniProt P62483); assay: inhibitors of rat Kvbeta2 reductase activity – biochemical, NADPH fluorescence, primary screen (AID 622;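 active = fluorescence slope higher than the sample average by over 3 SD, cut at about -0.22 in these data, passing the limit was not always enough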;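 also: slope of raw intensity against log time taken from 70 to 1610 s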); conditions: recombinant KvBeta, 4-cyanobenzaldehyde reduction, at 10 µM, stronger effect = higher value
Voltage-gated potassium channel subunit beta-2 (Rattus norvegicus), sequence (P62483 whole entry, looked up): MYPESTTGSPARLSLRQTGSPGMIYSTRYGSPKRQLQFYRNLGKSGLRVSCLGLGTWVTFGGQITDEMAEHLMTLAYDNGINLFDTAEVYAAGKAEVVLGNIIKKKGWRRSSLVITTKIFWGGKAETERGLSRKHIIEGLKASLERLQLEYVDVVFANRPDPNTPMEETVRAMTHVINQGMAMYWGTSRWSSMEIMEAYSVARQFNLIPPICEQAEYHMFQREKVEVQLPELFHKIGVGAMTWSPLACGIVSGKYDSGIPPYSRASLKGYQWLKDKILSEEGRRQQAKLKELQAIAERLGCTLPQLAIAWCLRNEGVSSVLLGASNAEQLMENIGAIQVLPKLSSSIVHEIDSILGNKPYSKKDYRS

[5] = target: Voltage-gated potassium channel subunit beta-2 (Rattus norvegicus) (UniProt P62483); assay: enhancers of rat Kvbeta2 NADPH turnover – biochemical, NADPH fluorescence, primary screen (AID 623); conditions: Recombinant KvBeta, NADPH fluorescence decrease slope, 10 min; at 10 µM; stronger effect = lower value;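 also: fluorescence intensity change per second fitted from 20 to 320 s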
[6] = target: Muscarinic acetylcholine receptor M4 (Homo sapiens) (UniProt P08173); assay: M4-linked GIRK flux change, two-sided – cell-based, HEK293 M4/GIRK, thallium flux, BTC-AM, M4 allosteric agonist project, primary screen (AID 625;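 active = fluorescence slope after compound addition differing from the mean of all tested samples at 99.7% confidence, mostly higher but some lower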;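 also: thallium influx through GIRK channels coupled to M4 in HEK293 cells with BTC-AM dye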); conditions: at 10 µM, actives lie on both sides
Muscarinic acetylcholine receptor M4 (Homo sapiens), sequence (P08173 whole entry, looked up): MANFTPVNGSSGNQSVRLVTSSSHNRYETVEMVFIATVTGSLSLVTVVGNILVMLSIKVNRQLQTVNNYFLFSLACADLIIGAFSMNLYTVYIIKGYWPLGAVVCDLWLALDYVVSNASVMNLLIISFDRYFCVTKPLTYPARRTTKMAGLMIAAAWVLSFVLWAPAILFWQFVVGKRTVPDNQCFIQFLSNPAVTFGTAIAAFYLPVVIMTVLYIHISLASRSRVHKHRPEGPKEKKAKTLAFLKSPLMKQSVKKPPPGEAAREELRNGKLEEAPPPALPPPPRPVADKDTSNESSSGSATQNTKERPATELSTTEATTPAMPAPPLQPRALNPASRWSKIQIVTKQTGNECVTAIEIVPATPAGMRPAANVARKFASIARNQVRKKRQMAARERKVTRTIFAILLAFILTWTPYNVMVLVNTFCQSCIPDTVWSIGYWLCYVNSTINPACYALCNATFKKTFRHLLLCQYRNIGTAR
In short: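 Assay system: HEK293 cells with M4 receptor and GIRK channels / Controls: carbachol and DMSO controls / Schedule: 1 h dye loading, 2 min kinetic read / Technique: kinetic fluorescence with BTC-AM dye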

[7] = blockers of RIG-like receptor reporter activation – cell-based, Sendai virus stimulus, luciferase, 10K MLSCN set, TLR/RLR signaling modifier project, primary screen (AID 602276;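 active = inhibition at or above 50% at 10 µM; inactive = inhibition below 50%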;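 also: firefly luciferase from ISG56 promoter only with Renilla not read in this screen; 0% = Sendai virus plus DMSO and 100% = medium plus DMSO without virus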); conditions: HEK293 RL24 IRF3 luciferase reporter, at 10 µM, stronger effect = higher value
[8] = TLR3 IRF3 reporter activation blockers – cell-based, poly I:C stimulus, luciferase, 10K MLSCN set, primary screen (AID 602277;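 active = inhibition of the reporter signal at or above 50%; inactive = inhibition below 50%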); conditions: HEK293-TLR3 RL24 IRF3 luciferase reporter, at 10 µM, stronger effect = higher value

Row | SMILES | cell count [1] | inhibition [1] | inhibition of aggregation [2] | nuclei count [2] [%] | inhibition [3] | nuclei count [3] [%] | fluorescence slope [4] | NADPH fluorescence slope [5] | fluorescence slope [6] | inhibition [7] | inhibition [8]
1 | O=c1cc(-c2ccco2)oc2ccc(Cl)cc12 | 286 | -0.8% (inactive) | 19.7% (inactive) | 70 | 32.1% (inactive) | 111 | -0.568 (inactive) | -2.4e-05 (inactive) | 0.00691 (inactive) | 6.8% (inactive) | -71.7% (inactive)
2 | COc1ccc(S(=O)(=O)NC(CC(=O)NCc2ccco2)c2ccco2)cc1 (stereo not drawn) | 621 | 8.2% (inactive) | 0.5% (inactive) | 114 | -67.3% (inactive) | 97.1 | -0.566 (inactive) | -3e-05 (inactive) | 0.00653 (inactive) | 19.3% (inactive) | 20.6% (inactive)
3 | CCCC(O)(CCN(C)C)c1ccc(OC)cc1 (stereo not drawn) | 701 | 6.7% (inactive) | 18.4% (inactive) | 95.2 | -50.6% (inactive) | 87.3 | -0.543 (inactive) | -8.4e-06 (inactive) | 0.00506 (inactive) | 21.2% (inactive) | 29.6% (inactive)
4 | CCOC(=O)C1CCN(c2c(NCCCN(CC)c3ccccc3)c(=O)c2=O)CC1 | 266 | 5.2% (inactive) | 8.3% (inactive) | 97.6 | -20.2% (inactive) | 95.4 | -0.43 (inactive) | -0.000398 (inactive) | 0.00476 (inactive) | 2.28% (inactive) | 9.33% (inactive)
5 | COc1ccc(N(CC(=O)NC2CCCC2)C(=O)Cn2nnc(-c3ccc(C)cc3)n2)cc1 | 465 | -3.9% (inactive) | 8.3% (inactive) | 90.6 | -65.7% (inactive) | 106 | -0.587 (inactive) | 8e-06 (inactive) | 0.00452 (inactive) | -14.1% (inactive) | 0.19% (inactive)
6 | COc1cccc(OC)c1C(=O)Nc1ccccc1N1CCCC1 | 417 | -3.4% (inactive) | 3.7% (inactive) | 92.9 | 4.8% (inactive) | 118 | -0.474 (inactive) | -5.8e-05 (inactive) | 0.00391 (inactive) | 15.4% (inactive) | 8.75% (inactive)
7 | Oc1ccc(N2CCN(C(c3cccnc3)c3nnnn3Cc3ccccc3)CC2)cc1 (stereo not drawn) | 612 | 1.4% (inactive) | -2.4% (inactive) | 118 | -71.6% (inactive) | 113 | -0.468 (inactive) | -0.000313 (inactive) | 0.0054 (inactive) | 9.52% (inactive) | -11.5% (inactive)
8 | CCn1c(CCNC(=O)c2ccc(OC)c(OC)c2)nc2ccccc21 | 275 | -8.5% (inactive) | -14.6% (inactive) | 95.7 | 3.1% (inactive) | 88.5 | -0.468 (inactive) | -3.6e-05 (inactive) | 0.00543 (inactive) | 15.9% (inactive) | 6.06% (inactive)
9 | COC(=O)Nc1ccc(S(=O)(=O)N(C)CC(F)(F)C(F)F)cc1 | 642 | -11.1% (inactive) | -5.6% (inactive) | 114 | -57.5% (inactive) | 86.7 | -0.568 (inactive) | 3.2e-05 (inactive) | 0.00406 (inactive) | 12% (inactive) | 13.7% (inactive)
10 | COc1ccc(CCNS(=O)(=O)c2ccc3c(c2)OCCO3)cc1 | 361 | 4.2% (inactive) | 2.3% (inactive) | 102 | 33.5% (inactive) | 106 | -0.466 (inactive) | -3.5e-05 (inactive) | 0.00491 (inactive) | 14.6% (inactive) | 16.5% (inactive)
11 | CCc1ccc(NS(=O)(=O)c2ccc3[nH]cc(C(=O)N4CCCCC4)c(=O)c3c2)cc1 | 672 | 13.7% (inactive) | 14.2% (inactive) | 86 | 2.5% (inactive) | 81.2 | -0.562 (inactive) | -5.7e-05 (inactive) | 0.00784 (inactive) | 20.2% (inactive) | 24.4% (inactive)
12 | CCn1c(=O)n(CC(=O)NCc2ccccc2OC)c(=O)c2ccccc21 | 467 | -30.1% (inactive) | -16.5% (inactive) | 100 | -106% (inactive) | 92 | -0.555 (inactive) | -4.7e-05 (inactive) | 0.00528 (inactive) | 18.2% (inactive) | 23.1% (inactive)
13 | O=C1CCc2nc3sc4c(c3c(=O)n2N1)CCCC4 | 667 | -18.1% (inactive) | -14% (inactive) | 104 | 37.8% (inactive) | 98.8 | -0.424 (inactive) | 4.4e-05 (inactive) | 0.00678 (inactive) | -2.82% (inactive) | -5.12% (inactive)
14 | CCn1c(=O)cc(SCC(=O)Nc2ccc3c(c2)OCO3)c2ccccc21 | 368 | 3.1% (inactive) | 1.5% (inactive) | 97.6 | -7.2% (inactive) | 115 | -0.432 (inactive) | 4e-05 (inactive) | 0.00544 (inactive) | -16.8% (inactive) | -13.5% (inactive)
15 | COc1ccc(CC(=O)NCc2ccccc2)cc1S(=O)(=O)N1CCOCC1 | 404 | -3.1% (inactive) | -17.5% (inactive) | 104 | -26.1% (inactive) | 110 | -0.583 (inactive) | -1.6e-05 (inactive) | 0.00498 (inactive) | 18.6% (inactive) | 21.9% (inactive)
16 | O=C1CSC(c2cn(-c3ccccc3)nc2-c2cccs2)N1CC1CCCO1 (stereo not drawn) | 453 | -2.6% (inactive) | 10.2% (inactive) | 101 | -83.2% (inactive) | 117 | -0.534 (inactive) | -3e-05 (inactive) | 0.00528 (inactive) | 18.7% (inactive) | 26.5% (inactive)
17 | CCOC(=O)Cc1nn2c(=O)cc(C)nc2s1 | 728 | -22.9% (inactive) | 6.2% (inactive) | 118 | 2.2% (inactive) | 94.9 | -0.474 (inactive) | 0.000188 (inactive) | 0.00652 (inactive) | 2.1% (inactive) | 11.1% (inactive)
18 | COc1cc(NS(=O)(=O)c2cccc3nsnc23)c(C(=O)O)cc1OC | 296 | -6% (inactive) | -7.8% (inactive) | 95.9 | 5.3% (inactive) | 136 | -0.575 (inactive) | -4.3e-05 (inactive) | 0.00636 (inactive) | 14.8% (inactive) | 17.5% (inactive)
19 | Cc1ccc(CNC(=O)CSc2n[nH]c(N)n2)cc1 | 498 | -7.2% (inactive) | 20% (inactive) | 44.8 | -21.8% (inactive) | 136 | -0.579 (inactive) | -6.4e-05 (inactive) | 0.00347 (inactive) | 15.9% (inactive) | 20.6% (inactive)
20 | CCOC(=O)c1c(NC(=O)Cn2c(C)nc3ccccc32)sc2c1CCC2 | 459 | -6.2% (inactive) | 15.3% (inactive) | 102 | -75.4% (inactive) | 112 | -0.552 (inactive) | -2.4e-05 (inactive) | 0.00437 (inactive) | 17.3% (inactive) | 24% (inactive)
21 | O=c1oc2ccccc2n1CCn1c2ccccc2c2nc3ccccc3nc21 | 714 | -7.8% (inactive) | -10.6% (inactive) | 103 | -9.3% (inactive) | 109 | -0.273 (inactive) | -1.3e-05 (inactive) | 0.00487 (inactive) | -5.18% (inactive) | 9.99% (inactive)
22 | COc1ccccc1OC(=O)c1ccc(SC)cc1OC | 384 | -15.2% (inactive) | 6.6% (inactive) | 99.3 | 7.8% (inactive) | 116 | -0.57 (inactive) | -2.8e-05 (inactive) | 0.00466 (inactive) | -1.26% (inactive) | 2.42% (inactive)
23 | Cc1ccccc1-c1nc(CN2CCC(C(=O)NCCCN3CCOCC3)CC2)c(C)o1 | 598 | -5.3% (inactive) | -16.7% (inactive) | 89.8 | -67.2% (inactive) | 102 | -0.496 (inactive) | 6.2e-05 (inactive) | 0.00497 (inactive) | -3.78% (inactive) | 22.4% (inactive)
24 | CCC(Sc1ccc(C(=O)O)cc1)C(=O)O (stereo not drawn) | 319 | -1.8% (inactive) | -13.8% (inactive) | 110 | -40.5% (inactive) | 109 | -0.566 (inactive) | -2.4e-05 (inactive) | 0.0053 (inactive) | 1.75% (inactive) | 7.14% (inactive)
25 | Cc1nc(NCc2ccccn2)c2ccccc2n1 | 416 | -13.6% (inactive) | 13% (inactive) | 69.7 | -49.1% (inactive) | 121 | -0.572 (inactive) | -4.7e-05 (inactive) | 0.00634 (inactive) | 4.35% (inactive) | -44.1% (inactive)
26 | COC(=O)c1oc2ccc(OC)cc2c1N | 669 | 5.5% (inactive) | 18.1% (inactive) | 85.1 | -4.2% (inactive) | 101 | -0.523 (inactive) | 5.1e-06 (inactive) | 0.00575 (inactive) | -31.8% (inactive) | -55% (inactive)
27 | O=C(Nc1ccccc1N1CCN(C(=O)c2ccc(Cl)cc2)CC1)c1cc2ccccc2o1 | 424 | 0% (inactive) | -5.5% (inactive) | 101 | -108% (inactive) | 104 | -0.549 (inactive) | -6.3e-06 (inactive) | 0.00626 (inactive) | 1.02% (inactive) | 17% (inactive)
28 | O=C(NCc1n[nH]c(=S)n1-c1ccc(F)cc1)c1ccco1 | 711 | -16.8% (inactive) | -0.3% (inactive) | 102 | -72.4% (inactive) | 126 | -0.463 (inactive) | -2.7e-05 (inactive) | 0.00529 (inactive) | 12.1% (inactive) | 13.9% (inactive)

— PubChem BioAssay
